Assay: Clearance in human liver microsomes assessed per mg of protein by LC/MS analysis
Type: ADME, Microsome
In short: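 Human liver microsomes at 0.5 mg/mL protein. Reaction started with NADPH, run at 37 °C without shaking. Aliquots taken at 0.1, 10, 20 and 30 min for LC/MS analysis. Clearance expressed in µL/min/mg.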

Compound | microsomal CLint [µL/min/mg]
c1ccc(CC2CNCCN2c2ccc3[nH]ccc3c2)cc1 (stereo not drawn) | 43.3
c1ccc(CC2CNCCN2c2ccc3[nH]ncc3c2)cc1 (stereo not drawn) | 3.8
Fc1cc(N2CCNCC2Cc2ccccc2)cc2cc[nH]c12 (stereo not drawn) | 16.8
